From ChEMBL document CHEMBL1124084, “Studies on scavengers of active oxygen species. 1. Synthesis and biological activity of 2-O-alkylascorbic acids” (J Med Chem, 1988)

What was measured:
Rattus norvegicus [1] = species on record: Rattus norvegicus; assay: Antilipid peroxidation was measured at 10e-5 M concentration; format: functional
In short: (§1)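 Rat brain lipid peroxidation: brains from male SD rats (12 weeks old), exsanguinated under pentobarbital anaesthesia, homogenized to 5% in phosphate buffer pH 7.4. Homogenate incubated with test drug at 37 °C for 1 h. Lipid peroxide quantified by the thiobarbituric acid method.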

Rattus norvegicus [2] = species on record: Rattus norvegicus; assay: Antilipid peroxidation was determined; format: functional; in short: as §1
Rattus norvegicus [3] = species on record: Rattus norvegicus; assay: Inhibition of lipid peroxidation was determined with rat brain tissue homogenates; format: functional
In short: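 Brains excised from male SD rats (12 weeks), exsanguinated under pentobarbital anesthesia; 5% homogenate in phosphate buffer pH 7.4 incubated with test drug 1 h at 37 °C; lipid peroxide quantified by thiobarbituric acid method.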

[4] = Reducing activity determined by the use of stable radical alpha,alpha-di-phenyl-beta-picrylhydrazyl (DPPH); parameters: concentration or dose not given beside the values
Rattus norvegicus [5] = assay: Effect of AOS scavenger on ventricular tachycardia (VT), arrhythmias induced by ischemia-reperfusion in anesthetized rat, incidence at 3 mg/kg; 8/10; format: functional, Cardiac ventricle
Rattus norvegicus [6] = assay: Effect of AOS scavenger on ventricular fibrillation (VF), arrhythmias induced by ischemia-reperfusion in anesthetized rat, incidence at 3 mg/kg; 8/10; format: functional, Cardiac ventricle
Rattus norvegicus [7] = assay: Effect of AOS scavenger on ventricular fibrillation (VF), arrhythmias induced by ischemia-reperfusion in anesthetized rat, frequency, times at 3 mg/kg; format: functional, Cardiac ventricle
Rattus norvegicus [8] = assay: Effect of AOS scavenger on ventricular tachycardia (VT), arrhythmias induced by ischemia-reperfusion in anesthetized rat, frequency, times at 3 mg/kg; format: functional, Cardiac ventricle
Rattus norvegicus [9] = assay: Effect of AOS scavenger on premeture ventricular complexes PVCs, arrhythmias induced by ischemia-reperfusion in anesthetized rat, duration at 3 mg/kg; format: functional, Cardiac ventricle
Rattus norvegicus [10] = assay: Effect of AOS scavenger on ventricular fibrillation (VF), arrhythmias induced by ischemia-reperfusion in anesthetized rat, duration at 3 mg/kg; format: functional, Cardiac ventricle
Rattus norvegicus [11] = assay: Effect of AOS scavenger on ventricular tachycardia (VT), arrhythmias induced by ischemia-reperfusion in anesthetized rat, duration at 3 mg/kg; format: functional, Cardiac ventricle
Rattus norvegicus [12] = assay: Effect of AOS scavenger on ventricular fibrillation (VF), arrhythmias induced by ischemia-reperfusion in anesthetized rat, incidence at 100 mg/kg; 4/10; format: functional, Cardiac ventricle
Rattus norvegicus [13] = assay: Effect of AOS scavenger on premeture ventricular complexes PVCs, arrhythmias induced by ischemia-reperfusion in anesthetized rat, frequency per minute at 100 mg/kg
Rattus norvegicus [14] = assay: Effect of AOS scavenger on ventricular tachycardia (VT), arrhythmias induced by ischemia-reperfusion in anesthetized rat, duration at 100 mg/kg; format: functional, Cardiac ventricle
Rattus norvegicus [15] = assay: Effect of AOS scavenger on ventricular fibrillation (VF), arrhythmias induced by ischemia-reperfusion in anesthetized rat, frequency, times at 100 mg/kg; format: functional, Cardiac ventricle
Rattus norvegicus [16] = assay: Effect of AOS scavenger on ventricular tachycardia (VT), arrhythmias induced by ischemia-reperfusion in anesthetized rat, incidence at 100 mg/kg; 7/10; format: functional, Cardiac ventricle
Rattus norvegicus [17] = assay: Effect of AOS scavenger on ventricular tachycardia (VT), arrhythmias induced by ischemia-reperfusion in anesthetized rat, frequency, times at 100 mg/kg; format: functional, Cardiac ventricle
Rattus norvegicus [18] = assay: Effect of AOS scavenger on ventricular fibrillation (VF), arrhythmias induced by ischemia-reperfusion in anesthetized rat, duration at 100 mg/kg; format: functional, Cardiac ventricle

Compound	IC50 (Rattus norvegicus [3])	Antilipid peroxidation (Rattus norvegicus [2])	Reducing activity [4]	further results
CCCCCCCCCCCCCCCCCCOC1=C(OC)C(C(O)CO)OC1=O (stereo unspecified)				Antilipid peroxidation (Rattus norvegicus [1]): 12.5%
CCCCCCCCCCCCCCCCCCOC1=C(O)[C@@H](C(O)CO)OC1=O (stereo in doubt; 8)		44.7%		
CCCCCCCCOC1=C(O)OC(C(O)CO)C1=O (stereo unspecified)			93.9%	Antilipid peroxidation (Rattus norvegicus [1]): 1.6%
CCCCCCCCCCCCCCCCCCOC1=C(O)O/C(=C\CO)C1=O	8.5 µM			Antilipid peroxidation (Rattus norvegicus [1]): 53.5%
Cc1c(C)c2c(c(C)c1O)CC[C@@](C)(CCC[C@H](C)CCC[C@H](C)CCCC(C)C)O2 [ALPHA-TOCOPHEROL]		52%	72%	Incidence (Rattus norvegicus [5]): 8 N; Incidence (Rattus norvegicus [6]): 8 N; Frequency (Rattus norvegicus [7]): 2.1; Frequency (Rattus norvegicus [8]): 3.1; Activity (Rattus norvegicus [9]): 23.3 min; Duration (Rattus norvegicus [10]): 111.1 s; Duration (Rattus norvegicus [11]): 7.4 s
OC[C@@H](O)[C@@H](O)[C@H](O)[C@H](O)CO [MANNITOL]				Incidence (Rattus norvegicus [12]): 4 N; Activity (Rattus norvegicus [13]): 4.8 min⁻¹; Duration (Rattus norvegicus [14]): 7.7 s; Frequency (Rattus norvegicus [15]): 0.8; Incidence (Rattus norvegicus [16]): 7 N; Frequency (Rattus norvegicus [17]): 2.7; Duration (Rattus norvegicus [18]): 1.3 s

Second part, led by results:

IC50 (Rattus norvegicus [3])	Compound	Antilipid peroxidation (Rattus norvegicus [2])	Reducing activity [4]	further results
13 µM	CCCCCCCCCCOC1=C(O)OC(C(O)CO)C1=O (stereo unspecified)	42.5%		
11 µM	CCCCCCCCCCCCCCCCCCCCCOC1=C(O)OC(C(O)CO)C1=O (stereo unspecified)	30.6%	94.3%	
27 µM	CCCCCCCCCOC1=C(O)OC(C(O)CO)C1=O (stereo unspecified)	22.4%		
13 µM	CCCCCCCCCCCOC1=C(O)OC(C(O)CO)C1=O (stereo unspecified)	43.4%	94.6%	
5.4 µM	CCCCCCCCCCCCOC1=C(O)OC(C(O)CO)C1=O (stereo unspecified)	67.4%		
11 µM	CCCCCCCCCCCCCCCCCOC1=C(O)OC(C(O)CO)C1=O (stereo unspecified)	48.8%		
